# Experimental data gathered from unrelated publications.
# Organism: Bacillus cereus
Compound,observed,method,strain,measurement,result
CO[C@H]1O[C@H](COC(c2ccccc2)(c2ccccc2)c2ccccc2)[C@@H](OC(=O)c2ccc(C(C)(C)C)cc2)[C@H](OC(=O)c2ccc(C(C)(C)C)cc2)[C@H]1OC(=O)c1ccc(C(C)(C)C)cc1,microbial growth,broth dilution,,MIC,0.75 µg/mL
O=C(Nc1ccc(S(=O)(=O)c2nccs2)cc1)c1cc(N=Nc2nccs2)ccc1O,microbial growth,broth dilution,,MIC,200 µg/mL
O=C(O)CN1C(=O)/C(=C/c2c3ccccc3c(-c3ccc(N(c4ccccc4)c4ccccc4)cc3)c3ccccc23)SC1=S,microbial killing,broth dilution,ATCC10876,MBC,> 1000 µg/mL
CN[C@H](CC(C)C)C(=O)N[C@H]1C(=O)N[C@@H](CC(N)=O)C(=O)N[C@H]2C(=O)N[C@H]3C(=O)N[C@H](C(=O)N[C@H](C(=O)O)c4cc(O)cc(O)c4-c4cc3ccc4O)[C@H](O)c3ccc(c(Cl)c3)Oc3cc2cc(c3O[C@@H]2O[C@H](CO)[C@@H](O)[C@H](O)[C@H]2O[C@H]2C[C@](C)(N)[C@H](O)[C@H](C)O2)Oc2ccc(cc2Cl)[C@H]1O,microbial growth,broth dilution,ATCC13061,MIC,1 µg/mL
O=C(O)CN1C(=O)/C(=C/c2ccc(-c3ccc(N(c4ccccc4)c4ccccc4)cc3)c3ccccc23)NC1=S,microbial growth,broth dilution,ATCC10876,MIC,> 1000 µg/mL
CNC(=O)[C@@H](C)[C@H]1C(=O)/C(=C(O)/C=C/C(C)=C/[C@@H](C)[C@H]2O[C@@]3(C)O[C@H](C=C[C@@]34CO4)[C@@H]2C)C(=O)N1[C@@H]1CC[C@H](O)[C@H](C)O1,microbial growth,,,MIC,> 100 µM
CC(=O)NC[C@H]1CN(c2ccc(N3CCOCC3)c(F)c2)C(=O)O1,microbial growth,broth dilution,ATCC13061,MIC,1 µg/mL
O=C1NC(=S)S/C1=C\c1ccc(-c2ccc(N(c3ccccc3)c3ccccc3)cc2)cc1,microbial killing,broth dilution,ATCC10876,MBC,> 1000 µg/mL
O=C(O)c1cn(C2CC2)c2cc(N3CCNCC3)c(F)cc2c1=O,microbial growth,,,MIC,1.56 µM
Nc1ccc(-c2nc(-c3ccc(Oc4ccc(C(F)(F)F)cc4)cc3)no2)cc1,microbial growth,broth dilution,ATCC13061,MIC,4 µg/mL
